“And” between values parts separate entries of the source, which are not always exact repeats. Equal values may be shown once.
Tests used:
Pf (3D7) = test: Plasmodium falciparum screening; assay type: cell-based
Outline: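 Asexual intraerythrocytic P. falciparum 3D7 grown in expired human transfusion red cells. EC50 is reported with its 95% confidence interval, and n is the number of screening replicates.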

HepG2 = test: mammalian cell growth inhibition assay; assay type: cell-based; conditions: Homo sapiens, HepG2, read-out: EC50 HepG2, mammalian cell counter-screen
Outline: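 HepG2 counter-screen values are EC50s, each with its number of screening replicates (n) and a 95% confidence interval.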

[1] = mouse microsomal clearance; assay type: in vitro ADME; conditions: mouse liver microsomes
Outline: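 Intrinsic clearance is measured in mouse liver microsomes and expressed as mL min−1 (g liver)−1.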

- EC50 (Pf (3D7); Plasmodium falciparum, 3D7, read-out: EC50 Pf (3D7)): 7 nM
- Mouse microsomal CLint [1]: > 50 mL min^−1 (g liver)^−1
Compound: Cc1ccc(NC(C)(C)C(=O)Nc2ccc(F)c(Cl)c2)cc1S(=O)(=O)N1CCOCC1 [Compound 28, N-(3-chloro-4-fluorophenyl)-2-methyl-2-{[4-methyl-3-(morpholinosulfonyl)phenyl]amino}propanamide]
- improvement in antimalarial potency relative to compound 1 (Pf (3D7); Pf (3D7)): ~20 fold and > 10 fold
- EC50 (HepG2): > 25000 nM
